Assay outcomes from PubChem.
ASAP1 inh: inhibitors of human ASAP1 ArfGAP activity, primary screen, biochemical, fluorescence polarization; ASAP1-stimulated ARF1 GTP hydrolysis, GDP FP detection; inhibition, % at 16.5 µM; 360,000 compounds, 0.19% hits; AID 624377, 2012; in the data active = inhibition above about 25%;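 note: 0% = vehicle with enzyme and substrate and 100% = no enzyme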
Target sequence (Q9ULH1 325-724 limits assumed): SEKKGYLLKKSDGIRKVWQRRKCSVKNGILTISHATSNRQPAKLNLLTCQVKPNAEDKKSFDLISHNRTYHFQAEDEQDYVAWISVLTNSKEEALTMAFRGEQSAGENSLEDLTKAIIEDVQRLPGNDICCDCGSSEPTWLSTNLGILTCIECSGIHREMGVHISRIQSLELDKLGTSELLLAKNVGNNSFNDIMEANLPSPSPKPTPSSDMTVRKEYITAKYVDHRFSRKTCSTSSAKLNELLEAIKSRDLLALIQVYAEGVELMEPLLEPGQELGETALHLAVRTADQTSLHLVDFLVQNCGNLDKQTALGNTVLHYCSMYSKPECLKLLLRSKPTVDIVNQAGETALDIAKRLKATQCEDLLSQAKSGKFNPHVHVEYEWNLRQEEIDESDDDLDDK
ARFGAP1 inh: inhibitors of rat ARFGAP1 GAP activity, primary screen, biochemical, fluorescence polarization, GDP tracer; ADP-ribosylation factor GTPase-activating protein 1 (Rattus norvegicus), Q62848; Arfgap1-stimulated ARF1 GTP hydrolysis, GDP FP detection; inhibition, % at 16.5 µM; 360,000 compounds, 0.26% hits; AID 651572, 2012;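 active = inhibition above a per-plate limit, mean inhibition of low control wells plus 3 SD, cut at about 25% in these data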;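 note: 0% = DMSO wells with enzyme and 100% = wells lacking Arfgap1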
Target sequence (Q62848 1-136 limits assumed): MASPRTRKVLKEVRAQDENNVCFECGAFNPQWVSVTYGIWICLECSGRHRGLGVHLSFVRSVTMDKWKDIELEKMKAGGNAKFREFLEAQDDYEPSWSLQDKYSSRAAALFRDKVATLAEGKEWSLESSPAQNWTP
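system = rat Arfgap1 catalytic domain, aa 1-136 | technique = FP, GDP Alexa 633 tracer displaced from anti-GDP antibody, 620/688 nm | compound = one concentration, 16.5 µM, DMSO 1.26% | medium = HEPES-based buffer, pH 7.5 | timing = compound-enzyme preincubation 20 min, reaction 120 min, detection 60 min, 25 °C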
Statin myotox sup: suppressors of statin myotoxicity in C2C12 myotubes, primary screen, cell-based, single point, plate reader | C2C12 myotubes + simvastatin, ATP luminescence, 48 h; scaled: DMSO 0, geranylgeraniol control 100 | rescue of ATP level, % at 7.49 µM | 330,000 compounds, 0.78% hits;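 active = mean ATP rescue above about 67%, or every replicate alone reaching that limit, limit read from the data, passing the limit was not always enough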;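 note: myotubes were challenged with 10 µM simvastatin during compound exposure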
APOBEC3A inh: APOBEC3A ssDNA deaminase inhibitors, primary screen, selectivity assay for APOBEC3G inhibitor project, biochemical, FAM/TAMRA oligo cleavage fluorescence; recombinant A3A, FAM/TAMRA ssDNA deamination fluorescence; AID 493011, 2011; 330,000 compounds, 0.41% hits; inhibition, % at 20 µM;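 active = at least 40% inhibition at 20 µM here, with at most 30% in a related deaminase screen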;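 note: plate controls were A3A with DMSO for no effect and wells lacking A3A enzyme for full effect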
Target sequence (P31941 whole entry, looked up): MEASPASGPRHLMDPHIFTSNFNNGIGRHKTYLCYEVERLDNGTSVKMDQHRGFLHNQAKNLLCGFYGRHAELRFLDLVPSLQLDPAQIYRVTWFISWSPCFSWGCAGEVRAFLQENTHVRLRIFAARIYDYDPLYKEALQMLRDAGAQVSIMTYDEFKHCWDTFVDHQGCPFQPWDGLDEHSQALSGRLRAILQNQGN
APOBEC3G inh: APOBEC3G DNA deaminase inhibitors, primary screen, biochemical, fluorescence, single-stranded DNA substrate, uHTS; DNA dC->dU-editing enzyme APOBEC-3G (Homo sapiens), Q9HC16; recombinant A3G, ssDNA deamination FAM/TAMRA fluorescence; inhibition, % at 20 µM; 330,000 compounds, 0.28% hits;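 active = inhibition of at least 40% at 20 µM, with no more than 30% in the related APOBEC3A deaminase screen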;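 note: plate controls were DMSO wells with A3G for no effect and wells lacking A3G enzyme for full effect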
Mot1-301 SUMO: yeast Mot1-301 growth rescue at high temperature, primary screen, SUMOylation pathway inhibitor project, S. cerevisiae, ATP luminescence, 38.5C; 320,000 compounds, 1% hits; S. cerevisiae Mot1-301 growth rescue; percent above DMSO median, 100 means doubled; growth rescue, % at 18.8 µM;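 active = every valid replicate shows activation above 250% relative to neutral control wells; inactive = the rest, any valid replicate at or below 250%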;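 note: OY570 slx delta 5 strain wells were the positive control but not used for scaling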
ARFGAP1 inh conf: ARFGAP1 inhibitor hit confirmation, biochemical, fluorescence polarization, triplicate. shares compounds with ARFGAP1 inh. ARFGAP1-stimulated ARF1 GTP hydrolysis, GDP tracer FP. inhibition, % at 16.5 µM. 890 compounds, 30% hits. AID 651608, 2012;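 active = average inhibition over triplicates above the hit cutoff set in the earlier primary screen, cut at about 25% in these data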;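 note: 0% = Arfgap1 plus ARF1-GTP with DMSO and 100% = wells lacking Arfgap1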
Starred values were filed as active, the others as inactive; / = no result given. Shown are actives, neighbours in structure and some others; about 2.1% of the full set was active somewhere.

SMILES | ASAP1 inh | ARFGAP1 inh | Statin myotox sup | APOBEC3A inh | APOBEC3G inh | Mot1-301 SUMO | ARFGAP1 inh conf
O=C(NCc1ccccc1C(F)(F)F)C1CC(c2ccc(C(F)(F)F)cc2)=NO1 (centres undefined) | -4.4 | 28.1* | -3.5 | 1.8 | -1.5 | 0.5 | 6.9
COc1ccc(-n2c(=S)[nH]c3cc(C(=O)Nc4ccc(F)cc4)ccc3c2=O)c(OC)c1 | 15.6 | 25.5* | 9.7 | -1.1 | -7.7 | 46.6 | 12.9
Oc1ccc2ccccc2c1CNc1ccc2ccccc2c1 | 18.9 | 29.9* | 29.6 | / | / | / | 11.5
O=C(C[C@H]1CC[C@H](NC(=O)Nc2ccc3c(c2)OCO3)[C@H](CO)O1)NCc1ccc(F)cc1 | / | / | 0.7 | / | / | / | /
Cc1cc2[nH]c(=O)c(=O)[nH]c2cc1S(=O)(=O)N1CCC(C)CC1 | -3.5 | 32.1* | -1.0 | 6.1 | 6.4 | -3.4 | 7.8
CC(C)(C)OC(=O)N1CCC[C@H]1C(=O)NCC1CCC(C(=O)O)CC1 (some centres undefined) | 5.0 | 26.3* | 1.7 | -2.4 | -3.1 | -8.9 | -0.6
CC(C)c1onc(C(=O)NCc2cccs2)c1[N+](=O)[O-] | -5.9 | 2.3 | / | 0.0 | 2.1 | -6.3 | /
COc1cc(OC)cc(C(=O)Nc2ccccc2-c2nnn(CC(=O)Nc3cc(C)on3)n2)c1 | 10.3 | 25.0* | -5.5 | 1.7 | -0.7 | 33.8 | 30.7*
O=C(CSc1ncn[nH]1)NCc1ccccc1Cl | -2.6 | 24.9* | 2.7 | -7.1 | -2.0 | 332.3 | -1.9
Cc1ccccc1NC(=O)C(=O)NCC1CCCN1S(=O)(=O)c1cccs1 (centres undefined) | 3.9 | 2.2 | 5.1 | 0.7 | -3.9 | 11.9 | /
C[C@H](CO)N1C[C@H](C)[C@H](CN(C)Cc2ccc(Oc3ccccc3)cc2)Oc2ccc(NS(=O)(=O)c3cccs3)cc2C1=O | / | / | -19.1 | / | / | / | /
Cc1ccc(CN2CCN(/N=C/c3ccccc3)CC2)cc1 | 5.8 | -16.0 | 12.0 | 1.6 | 6.2 | 11.2 | /
O=C(Cn1c2ccc(F)cc2c2nc3n(c(=O)c21)CCS3)Nc1ccccc1C(F)(F)F | 22.2 | 30.2* | / | -0.9 | -0.1 | 6.8 | 41.8*
Cc1cc(C)n2nc(C(=O)Nc3c(C)nn(Cc4ccc(F)cc4)c3C)cc2n1 | 0.0 | -1.3 | -3.6 | 12.1 | 3.8 | 179.9 | /
C[C@@H]1CN([C@@H](C)CO)C(=O)c2cc(-c3cccc(C#N)c3)cnc2O[C@@H]1CN(C)C(=O)C1CCC1 | / | / | -6.6 | / | / | / | /
CCCCC(C)n1[nH]c(=O)c2c(C)cc(C)nc21 (centres undefined) | 5.3 | -4.4 | / | -5.1 | -7.0 | -12.8 | /
CNC[C@H]1Oc2ccc(NS(=O)(=O)c3ccc(F)cc3)cc2CC(=O)N([C@H](C)CO)C[C@@H]1C | / | / | 3.4 | / | / | / | /
Cc1ccc2nc(SCC(=O)c3ccc(Cl)cc3)nc(=O)n2c1 | 15.7 | 26.6* | -3.9 | -10.7 | -8.6 | 260.5 | 49.9*
Cc1ccc(S(=O)(=O)N(Cc2ccccc2F)C(=O)N2CCN(C)CC2)cc1 | -3.2 | 28.7* | 4.2 | -3.8 | -11.6 | -5.7 | 6.1
Cc1ccc2nc(SCC(=O)Nc3cccc(F)c3)nc(=O)n2c1 | 31.8* | 54.4* | 8.1 | 0.5 | 5.7 | -8.5 | 47.3*
CCOC(=O)N1CCN(C(=O)Cc2cccs2)CC1 | 4.6 | -6.7 | / | -2.7 | -9.2 | -16.6 | /
CO[C@@H]1CN(C)C(=O)c2cc(NC(=O)C3CC3)ccc2OC[C@H](C)N(CC2CCOCC2)C[C@H]1C | / | / | -7.4 | / | / | / | /
COc1ccc(-c2cc3ccccc3oc2=O)cc1NC(=O)c1cccnc1 | 21.3 | 33.6* | 4.7 | -0.5 | 0.3 | 52.8 | 34.0*
CSc1ccc(/C=N/NC(=O)c2ccc3nc[nH]c3c2)cc1 | 11.8 | 27.6* | -3.7 | / | / | / | 4.1
O=C(N[C@@H]1CC[C@@H](CC(=O)N2CCC(Cc3ccccc3)CC2)O[C@H]1CO)c1cnccn1 | / | / | 6.5 | / | / | / | /
SMILES | ASAP1 inh | ARFGAP1 inh | Statin myotox sup | APOBEC3A inh | APOBEC3G inh | Mot1-301 SUMO | ARFGAP1 inh conf
COc1ccccc1NC(=O)CSc1nc(=O)n2cc(C)ccc2n1 | 0.3 | 31.2* | -4.9 | -3.6 | -9.6 | -12.7 | 22.7
CCCN(CCC)CCCNC(=O)c1cc2c(-c3ccc(OC)c(OC)c3)nn(C)c2s1 | 22.6 | 46.8* | 0.5 | 3.0 | -5.0 | 2.5 | 85.1*
O=C(C[C@@H]1C[C@H]2c3cc(NC(=O)C4CCC4)ccc3O[C@H]2[C@H](CO)O1)NCc1cccnc1 | / | / | -1.1 | / | / | / | /
Oc1ccc2ccccc2c1CNc1ccccc1 | -5.1 | 2.2 | 2.0 | / | / | / | /
COc1ccccc1N1CCN(C2CCCN(Cc3cccc(O)c3)C2)CC1 (centres undefined) | -5.5 | 4.2 | -4.4 | -1.2 | -2.2 | 15.5 | /
O=[N+]([O-])c1ccc2[nH]c3nc4ccccc4nc3c2c1 | 8.1 | 26.4* | 4.9 | -5.4 | -3.4 | -6.2 | 37.5*
Oc1ccc(NC(=S)N=Nc2c(O)[nH]c3ccc(Br)cc23)cc1 | 7.2 | 29.0* | 4.8 | 7.1 | 3.5 | / | 24.2
C[C@@H]1CCCCO[C@H](CN(C)S(=O)(=O)c2cccs2)[C@H](C)CN([C@@H](C)CO)C(=O)c2cc(NC(=O)NC3CCCCC3)ccc2O1 | -3.2 | 24.9* | 3.6 | / | / | / | 3.9
O=C(O)C1=C[C@@H](O)[C@@H](O)[C@H](O)C1 | 2.4 | 35.9* | -2.0 | / | / | / | -2.0
CO[C@@H]1CC[C@H]2CCN(C)C(=O)[C@H](C)N(C)C(=O)c3cc(C#N)ccc3OC[C@H]1O2 | / | / | 7.6 | / | / | / | /
